GSTO1 counter = inhibitors of recombinant GSTO1, primary screen, counter-screen for RBBP9 inhibitor project, biochemical, fluorescence polarization | AID 1974, 2009 | Glutathione S-transferase omega-1 (Homo sapiens), P78417 | inhibition, % at 5.96 µM | activity-based probe fluorescence polarization | actives 1.1% (n = 300,000);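 active means inhibition above the campaign mean inhibition plus 3 SD, cut at about 35% in these data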;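 further: 0% = GSTO1-1 with DMSO and 100% = wells lacking GSTO1-1 enzyme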
Target sequence (P78417 whole entry, looked up): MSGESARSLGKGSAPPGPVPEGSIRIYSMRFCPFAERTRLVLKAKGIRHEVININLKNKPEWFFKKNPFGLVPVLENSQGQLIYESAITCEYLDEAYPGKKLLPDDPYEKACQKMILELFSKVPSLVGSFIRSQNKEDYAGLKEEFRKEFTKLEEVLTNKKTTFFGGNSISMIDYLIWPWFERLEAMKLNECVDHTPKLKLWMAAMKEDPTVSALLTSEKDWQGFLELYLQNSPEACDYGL
PAD4 inh = human PAD4 inhibitors, primary screen, biochemical, fluorescence polarization, 1536-well format. actives 0.41% (n = 330,000). recombinant PAD4, RCA probe fluorescence polarization. Protein-arginine deiminase type-4 (Homo sapiens), Q9UM07. AID 485272, 2010. inhibition, % at 6.36 µM;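 active means percent inhibition above a cutoff equal to the mean of all tested compounds plus 3 SD, cut at about 15% in these data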;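 further: 0% = PAD4 with RCA probe and DMSO and 100% = probe without PAD4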
Apaf-1 inh = inhibitors of human Apaf-1 apoptosome, primary screen, biochemical, DEVD-Rh110 fluorescence, uHTS; reconstituted apoptosome caspase-3 activity; inhibition, % at 20 µM; actives 0.71% (n = 330,000); AID 489030, 2010; active means inhibition of at least 40% at 20 µM;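 further: plate controls were DMSO wells for no effect and DEVD-CHO caspase inhibitor wells for full effect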
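Assay system – apoptosome proteins · Medium – Hepes buffer, pH 7.5 · Also added – cytochrome c with DEVD-Rh110 · Timing – 30 min compound preincubation, 50 min activation, room temperature · Detection – Rh110 fluorescence, excitation 480 nm, emission 540 nm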
TDP2 absorb = human TDP2 enzyme inhibitors, primary screen, biochemical, epi absorbance, recombinant enzyme; T5PNP hydrolysis, p-nitrophenol absorbance 415 nm; inhibition, % at 12.8 µM; actives 0.34% (n = 370,000); Tyrosyl-DNA phosphodiesterase 2 (Homo sapiens), O95551;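 active means inhibition above the mean of all tested compounds plus 3 SD, set per campaign, cut at about 25% in these data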;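 further: 0% = DMSO with enzyme and 100% = buffer with substrate but no TDP2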
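Incubation: 2 h at 37 °C; Test system: recombinant human TDP2; Quantity: enzyme 120 nM; Read-out basis: percent inhibition; Medium: 50 mM Tris-HCl pH 7.5 with Mg2+, KCl, DTT, BSA; Repeats: single replicate; Compound: 12.8 µM single point, 1% DMSO; Signal: epi absorbance; Reagent: 5 mM T5PNP chromogenic substrate; Benchmarks: no-enzyme high, DMSO-plus-enzyme low.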
PRMT1 FP inh = PRMT1 methyltransferase inhibitors, primary screen, biochemical, fluorescence polarization | AID 652257, 2013 | inhibition, % at 2.79 µM | actives 1.3% (n = 370,000) | recombinant PRMT1, activity-based probe fluorescence polarization;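 active means inhibition above about 21% made by adding two undisclosed values, limit read from the data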
Target sequence (Q99873 whole entry, looked up): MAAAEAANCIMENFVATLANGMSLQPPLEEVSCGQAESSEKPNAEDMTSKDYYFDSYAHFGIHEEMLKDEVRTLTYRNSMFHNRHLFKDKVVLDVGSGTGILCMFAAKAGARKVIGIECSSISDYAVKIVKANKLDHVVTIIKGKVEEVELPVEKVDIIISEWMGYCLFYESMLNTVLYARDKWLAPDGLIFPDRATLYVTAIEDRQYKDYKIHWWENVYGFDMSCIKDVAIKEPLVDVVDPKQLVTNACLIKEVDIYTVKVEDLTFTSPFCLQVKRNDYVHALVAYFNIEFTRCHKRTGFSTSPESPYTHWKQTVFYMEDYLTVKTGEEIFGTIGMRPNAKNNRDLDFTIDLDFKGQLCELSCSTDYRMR
PRMT1 confirm = PRMT1 methyltransferase inhibitors, confirmation, biochemical, fluorescence polarization, triplicate; shares compounds with PRMT1 FP inh; inhibition, % at 2.79 µM; actives 42% (n = 3,300); AID 687036, 2013; recombinant His-PRMT1, activity-based probe fluorescence polarization;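 active means mean inhibition across replicates above the hit cutoff derived for the earlier primary screen, cut at about 22% in these data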
* marks the source's active call; other numbers are inactive results; . = no result shown. Only some compounds are listed: those with a hit (about 2.6% of all), similar ones and a draw of the others.

SMILES | GSTO1 counter | PAD4 inh | Apaf-1 inh | TDP2 absorb | PRMT1 FP inh | PRMT1 confirm
Cc1ccc(S(=O)(=O)Nc2ccccn2)c(C)c1 | . | . | . | -3.8 | 0.7 | .
O=c1cccc(-c2ccc3ccccc3c2)o1 | . | . | . | -3.6 | 3.6 | .
CC[n+]1c(C)sc2c(C)cc(C)cc21 | 13.8 | 8.8 | 8.9 | -3.4 | 46.0* | 19.9
Cc1ccc(-c2cc3nc(-c4ccco4)cc(N4CCN(Cc5ccoc5)CC4)n3n2)cc1 | . | . | . | -6.8 | 26.7* | 9.1
CCCCc1ccc(-c2csc(/C(C#N)=C\c3ccc(C)o3)n2)cc1 | -4.0 | -3.2 | 2.4 | -9.0 | 4.6 | .
CC(=O)N1CCN(c2ncnc3sc(-c4ccccc4)cc23)CC1 | -3.8 | 1.2 | 3.9 | -0.7 | -5.9 | .
COc1ccc(Nc2nnc(SCc3cc(=O)n4ccsc4n3)s2)cc1 | 0.6 | 2.3 | 15.4 | 5.4 | 28.8* | 34.7*
COCCN(CCOC)Cc1c(O)ccc2c1O/C(=C\c1ccco1)C2=O | 30.1 | -2.3 | 4.9 | 9.3 | 30.8* | 27.4*
COc1ccc(C(CCOC(=O)Oc2ccccc2)c2cc(OC)c(OC)c(OC)c2)cc1 (centres undefined) | . | . | . | 2.6 | -0.7 | .
CCOC(=O)c1c(/N=C/c2cc([N+](=O)[O-])ccc2O)sc(C)c1C | 0.3 | -8.9 | -0.1 | 5.0 | 29.1* | -1.6
NC(=O)C1CCN(C2CC(=O)NC2=O)CC1 (centres undefined) | 9.7 | 1.0 | -5.1 | -0.5 | 64.3* | -2.1
COc1ccc(C(=O)NC(=O)CSc2nc3nc(C)cc(C)n3n2)cc1 | . | -2.1 | -6.6 | -1.4 | 27.2* | 2.1
COC(=O)c1ccc2nc(-c3ccco3)c(Cc3ccccc3OC)n2c1 | . | . | . | 4.5 | 44.2* | 28.3*
O=C1CCC/C(=N/NC(=O)c2sc3ccccc3c2Cl)C1 | 9.9 | -13.1 | 7.4 | -10.3 | 85.2* | 8.2
Cc1[nH]c(=S)c(C#N)c(-c2ccccc2)c1C(=O)Nc1ccccc1 | 10.8 | -14.2 | 11.7 | -8.6 | 35.6* | 13.8
Cc1cc(CNC(=O)c2cccnc2Cl)c2ccccc2n1 | 17.8 | -4.1 | -10.6 | -2.6 | 4.4 | .
CCOc1ccc(NCc2cc3cc(OC)ccc3[nH]c2=O)cc1 | 1.5 | -7.5 | 28.8 | 2.5 | 2.1 | .
COc1ccc(NC(=O)C2CC(=O)n3cnnc3S2)cc1 (centres undefined) | -5.6 | 0.3 | 0.1 | 5.0 | 74.2* | 79.5*
CCCCCNC(=O)C(c1ccccc1F)n1c(=O)c(-c2ccco2)nc2ccccc21 (centres undefined) | . | . | . | 11.3 | 30.9* | 25.5*
FC(F)(F)c1nc2ccccc2nc1N/N=C\c1ccccc1 | -1.9 | -6.6 | 8.2 | 7.0 | 25.1* | 0.1
CC(C)=CCc1c(O)ccc2c1OC(c1ccc(O)c(O)c1)CC2=O (centres undefined) | 19.7 | -1.2 | -19.8 | 5.5 | 8.2 | .
Cc1cc(Br)ccc1OCCCN1CCC(C(O)(c2ccccc2)c2ccccc2)CC1 | . | . | . | -2.0 | 0.4 | .
COc1ccc([C@H]2C(C#N)=C([S-])N[C@](C)(O)[C@@H]2[n+]2ccccc2)cc1 | . | . | . | -4.7 | 20.8 | .
Cc1ccc(SCC(=O)N=C2NC(=O)CS2)cc1 | -5.0 | 1.3 | 4.6 | -4.6 | 52.2* | 2.9
O=C(CSc1oc(-c2ccco2)nc1S(=O)(=O)c1ccccc1)NCC1CCCO1 (centres undefined) | -0.1 | -0.3 | 6.0 | 14.7 | 10.2 | .
SMILES | GSTO1 counter | PAD4 inh | Apaf-1 inh | TDP2 absorb | PRMT1 FP inh | PRMT1 confirm
CC(C)C1Nc2c(O)cc(Cl)c([N+](=O)[O-])c2C2C=CCC21 (centres undefined) | . | . | . | 3.1 | 30.1* | 19.9
Cc1cc(Cl)ccc1NC(=S)Nc1cccnc1 | -0.5 | 5.7 | -4.4 | -11.9 | 6.3 | .
Cc1ccc(C(=O)N2CCN(c3ccc([N+](=O)[O-])cc3-n3cccc3)CC2)cc1 | -1.1 | -0.7 | 22.0 | 2.2 | -0.3 | .
COC(=O)[C@H]1C[C@@]2(C3C=CC=C3)c3ccccc3N[C@H]2N1 | . | . | . | -4.6 | 3.3 | .
CCN(C(=O)CSc1nnc(-c2cccc(Cl)c2)n1N)c1c(N)n(Cc2ccccc2)c(=O)[nH]c1=O | . | . | . | -1.2 | 31.5* | 37.7*
CCOC(=O)c1sc(Nc2ccc(OCC)cc2)nc1C | 11.3 | 1.4 | 9.6 | 0.4 | 0.1 | .
CC(C)CNC(=O)C1CSCCS(=O)(=O)N1Cc1ccccc1 (centres undefined) | . | . | . | 7.8 | 3.5 | .
Cc1ccc2occ(/C=N/NC(=O)c3ccc(O)cc3)c(=O)c2c1 | . | . | 22.1 | -4.4 | 1.9 | .
COC(=O)[C@@H](N)CS | 9.2 | -0.8 | -5.6 | -5.3 | 48.6* | 74.6*
CC(C)(c1ccccc1)c1ccc(OCc2ccc(C(=O)O)o2)cc1 | . | . | 10.9 | 11.5 | 0.3 | .
COc1cc(OC)cc(C(=O)NCC(=O)N2CCN(c3ccc(O)cc3)CC2)c1 | 11.1 | -0.5 | 6.1 | -2.6 | 25.2* | 1.1
CCN1CCN(C(=S)c2ccc(O)cc2)CC1 | 6.6 | -3.5 | -16.7 | -1.3 | 80.9* | 52.5*
CN1Cc2sc(NC(=S)NC(=O)c3ccccc3)c(C#N)c2CC1(C)C | 4.2 | -6.5 | 18.5 | -17.9 | 70.9* | 8.9
CCCCc1c(O)nc(SCC(=O)c2ccccc2)[nH]c1=O | 4.6 | 5.2 | -3.6 | 12.7 | 40.0* | 37.6*
CC1=NN(c2ccccc2)C(=O)/C1=C/C=C/c1ccccc1 | 16.2 | 1.9 | 22.9 | -2.8 | -2.4 | .
CSCCC(c1nc2ccccc2[nH]1)n1c(=O)c(-c2ccco2)nc2ccccc21 (centres undefined) | . | . | . | 13.0 | 45.1* | 15.6
CCC1(C)Cc2c(sc(NC(=S)NC(=O)c3ccccc3)c2C#N)CO1 (centres undefined) | -1.1 | -1.0 | -3.5 | -6.1 | 14.6 | .
CC1CCN(Cc2c(O)ccc3c2O/C(=C\c2ccco2)C3=O)CC1 | 13.8 | 0.1 | 5.6 | . | . | .
CC(=O)c1cc(NC(=O)c2ccccc2)c(=O)oc1C | -2.4 | -0.3 | -1.2 | -25.8 | 19.9 | .
Cc1ccc(C(=O)OCC(=O)NC(C)c2ccccc2)s1 (centres undefined) | . | -0.8 | 1.0 | 2.9 | 4.3 | .
Cc1ccc(CNS(=O)(=O)c2ccc(CN3C(=O)c4cccnc4C3=O)cc2)o1 | 7.2 | -0.3 | 2.1 | -5.8 | 26.1* | 13.4

Compound activity: PubChem BioAssay, several laboratories
